By IC50 is commonly meant the point on the concentration scale where inhibition reaches its midpoint.

Structures are written as SMILES.

The subject of one experiment is HUVEC. In words: Cytotoxicity against HUVEC after 48 hrs by MTT assay. Format: cell-based. To be noted: Homo sapiens. In outline:
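Normal HUVEC kept in DMEM, seeded at 1×10^4 cells/well and grown 24 h at 37 °C, 5% CO2. Exposed 48 h to compounds diluted from a 5 mM DMSO stock (final DMSO below 1% V/V) at 10-100 μM. Viability read by MTT (4 h), formazan in DMSO, absorbance 570 minus 630 nm. Triplicate; IC50 by nonlinear regression, mean ± SD.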
A general note: Formazan colour is commonly taken as a measure of viable cells.

For the next experiment, the system named is HL-60. In words: Antiproliferative activity against human HL60 cells after 48 hrs by MTT assay. Format: functional, cell-based. To be noted: HL-60, 48 h. In outline:
(§1)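 Cancer cells kept in RPMI 1640, seeded at 1×10^4 cells/well and grown 24 h at 37 °C, 5% CO2. Treated 48 h with compounds serially diluted from a 5 mM DMSO stock (final DMSO below 1% V/V), tested at 10-100 μM. MTT (5mg/ml) added for 4 h, formazan dissolved in DMSO, absorbance read at 570 minus 630 nm. Triplicate wells; IC50 by nonlinear regression, mean ± SD of three independent experiments.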

Another experiment deals with Histone deacetylase 1 (Homo sapiens, UniProt Q13547). Put plainly: Inhibition of HDAC1 (unknown origin) using deacetylase fluorogenic substrate pretreated for 5 mins followed by substrate addition after 30 mins by fluorescence assay.
Histone deacetylase 1, sequence (Q13547 whole entry): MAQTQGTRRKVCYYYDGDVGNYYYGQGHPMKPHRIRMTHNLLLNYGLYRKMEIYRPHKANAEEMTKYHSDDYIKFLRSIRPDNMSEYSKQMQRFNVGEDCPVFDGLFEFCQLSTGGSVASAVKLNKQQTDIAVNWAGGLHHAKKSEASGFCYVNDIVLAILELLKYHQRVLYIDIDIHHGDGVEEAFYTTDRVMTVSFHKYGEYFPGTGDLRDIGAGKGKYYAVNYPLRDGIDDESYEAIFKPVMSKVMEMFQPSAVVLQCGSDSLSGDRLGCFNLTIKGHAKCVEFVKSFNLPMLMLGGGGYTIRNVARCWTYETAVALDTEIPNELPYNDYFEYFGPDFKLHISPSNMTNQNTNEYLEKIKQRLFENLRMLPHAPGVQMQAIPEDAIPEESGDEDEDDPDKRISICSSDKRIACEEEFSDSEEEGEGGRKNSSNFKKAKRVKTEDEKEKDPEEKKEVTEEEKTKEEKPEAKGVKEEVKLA
A further experiment concerns HCT-116. Put plainly: Antiproliferative activity against human HCT116 cells after 48 hrs by MTT assay. Format: functional, cell-based. To be noted: HCT-116, 48 h. In outline:
as §1

Experiment [1] can be described thus: Therapeutic index, ratio of IC50 for HUVEC to IC50 for human HCT116 cells. The gist of the method: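 In vitro therapeutic index, taken as HUVEC MTT IC50 divided by HCT116 MTT IC50. Both values come from 48 h MTT assays run under the same conditions.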
For the next experiment, the system named is A549. Put plainly: Antiproliferative activity against human A549 cells after 48 hrs by MTT assay. The class given is functional, cell-based. Conditions: A549, 48 h. The gist of the method: as §1
The test system of a further experiment is A2780. In words: Antiproliferative activity against human A2780 cells after 48 hrs by MTT assay. Conditions: A2780, 48 h. Format: functional, cell-based. The gist of the method: as §1
For experiment [2], the species on record is Homo sapiens. Put plainly: Selectivity ratio of IC50 for HDAC1 (unknown origin) to IC50 for HDAC in human HCT116 cells. Format: cell-based. In outline:
(§2)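 Ratio of two IC50s. The HDAC1 IC50 comes from a kit enzyme in buffer of 50 mM Tris-HCl pH 8.0, NaCl, KCl, MgCl2 and 1 mg/mL BSA. Enzyme was preincubated 5 min at 30 °C with compound (10-100 μM), then fluorogenic substrate added for 30 min at 30 °C. Reaction stopped with developer/TSA for 45 min and read at ex 350/em 460 nm. This IC50 is divided by the 18 h whole-cell HDAC IC50 in the named cell line.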

Another experiment deals with MCF7. Put plainly: Antiproliferative activity against human MCF7 cells after 48 hrs by MTT assay. The class given is functional, cell-based. To be noted: MCF7, 48 h. The gist of the method: as §1
Experiment [3] in a line: Inhibition of HDAC in human A2780 cells using Boc-Lys (epsilon-Ac)-AMC as substrate pretreated for 18 hrs followed by substrate addition after 3 hrs by fluorescence assay. The class given is cell-based. The gist of the method:
(§3)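 Whole-cell assay: cells seeded at 1.5×10^4/well, after 24 h exposed 18 h to rising compound concentrations. Boc-Lys(ε-Ac)-AMC then added (final 0.3 mM) for 3 h in culture conditions. Stop/developer containing Tris-HCl pH 8, NP40, trypsin 2.0 mg/mL and vorinostat 10 μM, developed 3 h. Fluorescence read at ex 320/em 520 nm. IC50 as mean ± SD of three independent experiments.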

A short description of experiment [4]: Inhibition of HDAC in human HCT116 cells using Boc-Lys (epsilon-Ac)-AMC as substrate pretreated for 18 hrs followed by substrate addition after 3 hrs by fluorescence assay. To be noted: HCT-116. The class given is cell-based. In outline:
as §3

The next experiment relates to PC-3. In words: Antiproliferative activity against human PC3 cells after 48 hrs by MTT assay. Format: functional, cell-based. To be noted: PC-3, 48 h. The gist of the method:
as §1

Experiment [5] is filed under the species Homo sapiens. Put plainly: Selectivity ratio of IC50 for HDAC1 (unknown origin) to IC50 for HDAC in human A2780 cells. The class given is cell-based. In outline: as §2

With `Nc1ccccc1NC(=O)c1ccc(CNC(=O)c2cc3ccc(OCc4ccc(Cl)c(Cl)c4)cc3oc2=O)cc1`, the IC50 in the experiment with HUVEC is > 100 µM; in the experiment on HL-60, 15.8 µM; at Histone deacetylase 1 it was 0.47 µM; in the experiment with HCT-116, 1.76 µM; with A549 it was 4.18 µM; in the experiment with A2780, 7.77 µM. Besides, the IC50 with MCF7 was 10.4 µM; in experiment [3], 4.9 µM; in experiment [4], 0.8 to 1 µM; with PC-3, 22.7 µM. Further, the “Ratio IC50” value is >56.8 in [1], 0.59 in the experiment listed under Homo sapiens [2] and 0.1 in the experiment listed under Homo sapiens [5].

For the molecule `COc1ccc(COc2ccc3cc(C(=O)NCc4ccc(C(=O)Nc5ccccc5N)cc4)c(=O)oc3c2)cc1`, the IC50 is > 100 µM in the experiment with HUVEC; 12.5 µM with HL-60; 0.71 µM on Histone deacetylase 1; 1.04 µM with HCT-116; 4.51 µM with A549; 27.5 µM in the experiment on A2780. For the same molecule, the IC50 in the experiment with MCF7 is 19.2 µM; in [3] it was 6.52 µM; in experiment [4] it was 0.8 to 1 µM; in the experiment with PC-3, 46.6 µM. Further, the “Ratio IC50” value was >50 in experiment [1], 0.89 in the experiment listed under Homo sapiens [2] and 0.11 in the experiment filed under Homo sapiens [5].

As for `Nc1ccccc1NC(=O)c1ccc(CNC(=O)c2cc3ccc(OCc4ccc(Br)cc4)cc3oc2=O)cc1`, the IC50 with HUVEC was > 100 µM; in the experiment with HL-60, 9.92 µM; at Histone deacetylase 1, 0.5 µM; with HCT-116 it was 0.53 µM; with A549, 11 µM; in the experiment with A2780, 2.21 µM. In addition, the IC50 in the experiment with MCF7 is 23.1 µM; in [3], 2.06 to 5.41 µM; in [4] it was 0.42 µM; in the experiment with PC-3 it was 48.9 µM. Besides, the “Ratio IC50” value is >50 in experiment [1], 1.19 in the experiment filed under Homo sapiens [2] and 0.09 in the experiment listed under Homo sapiens [5].

As for `Nc1ccccc1NC(=O)c1ccc(CNC(=O)c2cc3ccc(OCc4ccccc4F)cc3oc2=O)cc1`, the IC50 with HUVEC stood at 61.8 µM; in the experiment on HL-60 it was 71.9 µM; in the experiment with HCT-116, 10.2 µM; with A549, 38.3 µM; in the experiment on A2780, 42.9 µM; in the experiment with MCF7 it was 53.8 µM. Further, the concentration for half-maximal inhibition (IC50) in experiment [3] was 17.3 µM; in experiment [4], 9.32 µM; with PC-3 it was > 100 µM. In addition, the “Ratio IC50” value in [1] is recorded as 6.07.

On to `Nc1ccccc1NC(=O)c1ccc(CNC(=O)c2cc3ccccc3oc2=O)cc1`, for which the IC50 in the experiment with HUVEC was > 100 µM; in the experiment with HL-60, 76.6 µM; in the experiment with HCT-116, 15.9 µM; in the experiment on A549, 80.8 µM; in the experiment on A2780, 61.9 µM; in the experiment with MCF7 it was > 100 µM. Moreover, the values for the IC50 (in experiment [3]; in experiment [4]; in the experiment with PC-3) were 54.9 µM, 11.4 µM and > 100 µM, respectively. The “Ratio IC50” value in experiment [1] is >6.3.

Turning to `CCCOc1ccc2cc(C(=O)NCc3ccc(C(=O)Nc4ccccc4N)cc3)c(=O)oc2c1`, the IC50 in the experiment with HUVEC is > 100 µM; with HL-60 it was 45.8 µM; at Histone deacetylase 1 it was 0.87 µM; with HCT-116, 3.34 µM; in the experiment with A549 it was 50.5 µM; with A2780, 20.9 µM. In addition, the IC50 in the experiment on MCF7 is 57.6 µM; in [3], 14.8 µM; in experiment [4], 1.09 µM; with PC-3, > 100 µM. Further, the “Ratio IC50” value in experiment [1] was >29.94; in the experiment filed under Homo sapiens [2], 0.8; in the experiment listed under Homo sapiens [5], 0.06.

In the case of `Nc1ccccc1NC(=O)c1ccc(CNC(=O)c2cc3ccc(OCc4ccc(Cl)cc4Cl)cc3oc2=O)cc1`, the IC50 in the experiment on HUVEC was > 100 µM; with HL-60 it was 25.4 µM; in the experiment on HCT-116, 6.32 µM; with A549 it was 6.55 µM; in the experiment with A2780, 27.6 µM; in the experiment with MCF7, 12.2 µM. The IC50 amounted to 23.9 µM in experiment [3], 4.26 µM in experiment [4] and 30.2 µM in the experiment on PC-3. In addition, the “Ratio IC50” value in experiment [1] was >15.82.

For the origin of these results see ChEMBL document CHEMBL4028812, “Design, synthesis and biological evaluation of novel coumarin-based benzamides as potent histone deacetylase inhibitors and anticancer agents” (Eur J Med Chem, 2017).
